Measured values reported in ChEMBL document CHEMBL3399918, “In vitro radical scavenging and cytotoxic activities of novel hybrid selenocarbamates” (Bioorg Med Chem, 2015).
Calls of active or inactive are those of the source. The rule behind the calls is not given here.

Columns and labels:
[1] = Cytotoxicity against human HTB-54 cells after 72 hrs by MTT assay; format: functional; conditions: HTB-54, 72 h; for CC50: read-out: LC50 (the source's name)
How it was run: (§1)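 CCRF-CEM, HT-29, PC-3 and HTB-54 cells grown in RPMI 1640 with 10% foetal calf serum, 2 mM L-glutamine, penicillin/streptomycin, 10 mM HEPES (pH 7.4). Five concentrations, 0.01–100 μM, 72 h at 37 °C, 5% CO2; MTT read-out. GI50, TGI and LC50 versus untreated controls; at least 3 independent experiments in quadruplicate.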

[2] = Cytotoxicity against human PC3 cells after 72 hrs by MTT assay; format: functional; conditions: PC-3, 72 h; how it was run: as §1
HT-29 = assay: Cytotoxicity against human HT-29 cells after 72 hrs by MTT assay; format: functional; conditions: HT-29, 72 h; how it was run: as §1
[3] = Antioxidant activity assessed as ABTS radical scavenging activity at 0.1 mg/ml after 6 mins; format: physicochemical; conditions: 0.1 h
How it was run: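 Diluted with 50% ethanol to A741 0.700 ± 0.02. A741 decrease read after 6 min against a 50% ethanol blank. % scavenged relative to a vehicle-plus-radical control. Quadruplicate.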

CCRF-CEM = assay: Cytotoxicity against human CCRF-CEM cells after 72 hrs by MTT assay; format: functional; how it was run: as §1
[4] = Antioxidant activity assessed as ABTS radical scavenging activity by measuring Trolox equivalent antioxidant capacity after 6 mins; format: physicochemical; conditions: 0.1 h
How it was run: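 ABTS dissolved in deionized water at 1 mg/mL, oxidised to radical cation with potassium persulfate (2.45 mM final), kept overnight at room temperature in dark, then diluted with 50% ethanol to A741 = 0.700 ± 0.02. Compound (1 mg/mL ethanol stock) added 1:10 (0.1 mg/mL); A741 decrease read after 6 min against 50% ethanol blank. Trolox positive control; quadruplicate; TEAC from calibration curve.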

MCF7 = assay: Cytotoxicity against human MCF7 cells after 72 hrs by MTT assay; format: functional; conditions: MCF7, 72 h; for CC50: read-out: LC50 (the source's name)
How it was run: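 MCF-7 cells grown in EMEM with 10% foetal calf serum, 2 mM L-glutamine, 100 units/mL penicillin, 100 µg/mL streptomycin. Exposed to five concentrations between 0.01 and 100 μM for 72 h, 37 °C, humidified 5% CO2; MTT read-out. GI50, TGI, LC50 relative to untreated controls; ≥3 independent experiments in quadruplicate.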

[5] = Cytotoxicity against human 184B5 cells after 72 hrs by MTT assay; format: cell-based; conditions: for GI50 at 72 h: 184B5 cells; for LC50 / TGI: 184b5, 72 h
How it was run: (§2)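 Non-malignant lines: 184B5 (normal breast) in Hams F-12/DMEM (50:50) with published supplements; BEAS-2B (bronchial epithelium) in Hams F-12/DMEM (50:50) with 10% foetal calf serum, 2 mM L-glutamine, penicillin/streptomycin. Compounds at five concentrations, 0.01–100 μM, 72 h, 37 °C, 5% CO2; MTT read-out. GI50, TGI, LC50 relative to untreated controls; ≥3 independent experiments in quadruplicate.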

[6] = Cytotoxicity against human BEAS2B cells after 72 hrs by MTT assay; format: cell-based, BEAS-2B; conditions: for GI50 at 72 h: BEAS2B cells; for LC50 / TGI: beas-2b, 72 h; how it was run: as §2
[7] = Antioxidant activity assessed as DPPH radical scavenging activity at 0.5 mg/ml after 180 mins; format: physicochemical; conditions: 3 h
How it was run: (§3)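 Compounds in absolute ethanol, serially diluted from 1 mg/mL, mixed 1:1 with […] in ethanol. Final range 0.016–0.5 mg/mL, 6 concentrations. Incubated at 37 °C in the dark, with decolourisation followed at 517 nm at several time intervals. % scavenged = (A vehicle control − A sample)/A control × 100. Quadruplicate; mean ± SD.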

[8] = Glutathione peroxidase-like activity assessed as reduction in H2O2 reduction at 0.033 mg/ml by tiophenol based UV absorption spectrometry
How it was run: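 Iwaoka–Tomoda method: compound in ethanol (0.1 mg/mL stock) mixed in equal volumes with 2 mM PhSH and 5 mM H2O2 (both ethanol stocks), thiophenol-driven catalytic H2O2 reduction. Data collected every 5 s. Negative control without H2O2 (compound, vehicle, PhSH). Triplicate.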

[9] = Glutathione peroxidase-like activity assessed as reduction in H2O2 reduction by tiophenol based UV absorption spectrometry
How it was run: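 Iwaoka–Tomoda thiophenol method. Compound in ethanol at 0.1 mg/mL, mixed in equal volumes with 2 mM PhSH in ethanol and 5 mM H2O2 in ethanol (stock concentrations). Data collected every 5 s. Negative control contained compound, vehicle and PhSH without H2O2. Triplicate; mean ± SD.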

[10] = Antioxidant activity assessed as DPPH radical scavenging activity at 0.25 mg/ml; format: physicochemical; conditions: TDE = time-dependent effect; how it was run: as §3

CCOC(=O)Nc1ccc([Se]C#N)cc1
GI50 [1]: 24.9 µM
TGI [1]: 49.3 µM
CC50 [1]: 72.7 µM
GI50 [2]: 9.9 µM
LC50 (concentration causing 50% net cell kill) [2]: 68.4 µM
TGI [2]: 39.2 µM
GI50 (HT-29): 9.3 µM
LC50 (HT-29): 66.6 µM
TGI (HT-29): 38 µM
inhibition (INH) [3]: 26.3%
GI50 (CCRF-CEM): 9.8 µM
LC50 (CCRF-CEM): 68.8 µM
TGI (CCRF-CEM): 39.1 µM
Activity [4]: 17.4 µg/µL
GI50 (MCF7): 8.9 µM
TGI (MCF7): 36.7 µM
CC50 (MCF7): 67.8 µM
GI50 at 72 h [5]: 5.5 µM
LC50 [5]: 59 µM
TGI [5]: 18.6 µM
GI50 at 72 h [6]: 21.7 µM
LC50 [6]: 72.2 µM
TGI [6]: 46.9 µM
inhibition (INH) [7]: 37%
Activity [8]: Active

COc1ccc(OC(=O)Nc2ccc([Se][Se]c3ccc(NC(=O)Oc4ccc(OC)cc4)cc3)cc2)cc1
GI50 [1]: 18 µM
TGI [1]: 46.3 µM
CC50 [1]: 74.5 µM
GI50 [2]: 4.4 µM
LC50 (concentration causing 50% net cell kill) [2]: 64.6 µM
TGI [2]: 28.2 µM
GI50 (HT-29): 13 µM
LC50 (HT-29): 79.2 µM
TGI (HT-29): 46.1 µM
inhibition (INH) [3]: > 25%
GI50 (CCRF-CEM): 5.3 µM
LC50 (CCRF-CEM): 63.1 µM
TGI (CCRF-CEM): 25.8 µM
GI50 (MCF7): 9.7 µM
TGI (MCF7): 42.8 µM
CC50 (MCF7): 76.8 µM
GI50 at 72 h [5]: 3.4 µM
LC50 [5]: 43.5 µM
TGI [5]: 8.1 µM
GI50 at 72 h [6]: 0.6 µM
LC50 [6]: 62.3 µM
TGI [6]: 19.9 µM
Activity [9]: inactive
inhibition (INH) [7]: > 50%

CC(C)COC(=O)Nc1ccc([Se][Se]c2ccc(NC(=O)OCC(C)C)cc2)cc1
GI50 [1]: 29 µM
TGI [1]: 52.9 µM
CC50 [1]: 76.9 µM
GI50 [2]: 24.2 µM
LC50 (concentration causing 50% net cell kill) [2]: 73.7 µM
TGI [2]: 48.9 µM
GI50 (HT-29): 19.9 µM
LC50 (HT-29): 77.4 µM
TGI (HT-29): 48.6 µM
inhibition (INH) [3]: 29.6%
GI50 (CCRF-CEM): 9.8 µM
LC50 (CCRF-CEM): 70.2 µM
TGI (CCRF-CEM): 39.8 µM
Activity [4]: 20 µg/µL
GI50 (MCF7): 19 µM
TGI (MCF7): 49.7 µM
CC50 (MCF7): 80.5 µM
GI50 at 72 h [5]: 5.5 µM
LC50 [5]: 56.6 µM
TGI [5]: 10.5 µM
GI50 at 72 h [6]: 13.1 µM
LC50 [6]: 72.4 µM
TGI [6]: 42.7 µM
Activity [9]: inactive
inhibition (INH) [7]: 66.5%
inhibition (INH) [10]: tde

CCOC(=O)Nc1ccc([Se][Se]c2ccc(NC(=O)OCC)cc2)cc1
GI50 [1]: 31.2 µM
TGI [1]: 56.6 µM
CC50 [1]: 82 µM
GI50 [2]: 28.8 µM
LC50 (concentration causing 50% net cell kill) [2]: 75.7 µM
TGI [2]: 52.2 µM
GI50 (HT-29): 26 µM
LC50 (HT-29): 76.1 µM
TGI (HT-29): 51.1 µM
inhibition (INH) [3]: 21.3%
GI50 (CCRF-CEM): 24.6 µM
LC50 (CCRF-CEM): 74.3 µM
TGI (CCRF-CEM): 49.5 µM
Activity [4]: 13.6 µg/µL
GI50 (MCF7): 9.9 µM
TGI (MCF7): 39 µM
CC50 (MCF7): 68.3 µM
GI50 at 72 h [5]: 5.7 µM
LC50 [5]: 58.7 µM
TGI [5]: 16.7 µM
GI50 at 72 h [6]: 16.1 µM
LC50 [6]: 71.9 µM
TGI [6]: 44 µM
inhibition (INH) [7]: 37%

CCCCOC(=O)Nc1ccc([Se][Se]c2ccc(NC(=O)OCCCC)cc2)cc1
GI50 [1]: 35.2 µM
TGI [1]: 57.3 µM
CC50 [1]: 79.4 µM
GI50 [2]: 28.6 µM
LC50 (concentration causing 50% net cell kill) [2]: 76.4 µM
TGI [2]: 52.5 µM
GI50 (HT-29): 27.6 µM
LC50 (HT-29): 82.4 µM
TGI (HT-29): 55 µM
inhibition (INH) [3]: 7.3%
GI50 (CCRF-CEM): 16.7 µM
LC50 (CCRF-CEM): 72.3 µM
TGI (CCRF-CEM): 44.5 µM
Activity [4]: 2.67 µg/µL
GI50 (MCF7): 17.3 µM
TGI (MCF7): 46.3 µM
CC50 (MCF7): 75.2 µM
GI50 at 72 h [5]: 7.2 µM
LC50 [5]: 63.1 µM
TGI [5]: 26 µM
GI50 at 72 h [6]: 24.2 µM
LC50 [6]: 75 µM
TGI [6]: 49.6 µM
inhibition (INH) [7]: 36.1%

CCCOC(=O)Nc1ccc([Se][Se]c2ccc(NC(=O)OCCC)cc2)cc1
GI50 [1]: 48.5 µM
TGI [1]: 68.4 µM
CC50 [1]: 88.3 µM
GI50 [2]: 18.4 µM
LC50 (concentration causing 50% net cell kill) [2]: 71.5 µM
TGI [2]: 45 µM
GI50 (HT-29): 18.3 µM
LC50 (HT-29): 76.1 µM
TGI (HT-29): 47.2 µM
inhibition (INH) [3]: 22.5%
GI50 (CCRF-CEM): 4.3 µM
LC50 (CCRF-CEM): 49.1 µM
TGI (CCRF-CEM): 8.8 µM
Activity [4]: 14.5 µg/µL
GI50 (MCF7): 31.7 µM
TGI (MCF7): 55.8 µM
CC50 (MCF7): 80 µM
GI50 at 72 h [5]: 7.2 µM
LC50 [5]: 62 µM
TGI [5]: 24.5 µM
GI50 at 72 h [6]: 14.4 µM
LC50 [6]: 72.2 µM
TGI [6]: 43.3 µM
inhibition (INH) [7]: 52.4%
